Here are results for three compounds from ChEMBL document CHEMBL1123568 (J Med Chem, 1987).

SMILES strings stand for the structures. In brackets after ≈: the same amount, converted by molar mass. Where only a bound is given, the exact number is not on record here.

Holding throughout (assay type): functional
One test deals with Acinetobacter. The experiment in a line: Antimicrobial activity against the acinetobacter sp. CMX 669 by 2-fold agar dilution method using brain-heart infusion agar. For orientation: In agar dilution the substance is mixed into plates at graded concentrations.
Test [1] has as its system Escherichia coli. The experiment in a line: Antimicrobial activity against the Escherichia coli H560 by 2-fold agar dilution method using brain-heart infusion agar. In short, it runs like this:
(§1)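 Read-out is the MIC, found by twofold agar dilution in brain-heart infusion agar. Strains were Escherichia coli H560, Staphylococcus aureus 45 and Staphylococcus aureus ATCC 6538 P.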

The subject of test [2] is Escherichia coli. The experiment in a line: Antimicrobial activity against the Escherichia coli JUHL by 2-fold agar dilution method using brain-heart infusion agar.
Another test deals with Klebsiella aerogenes. The experiment in a line: Antimicrobial activity against the enterobacter aerogenes ATCC 13048 by 2-fold agar dilution method using brain-heart infusion agar. The conditions noted are these: ATCC 13048, Brain.
For a further test, the system named is Klebsiella pneumoniae. The experiment in a line: Antimicrobial activity against the klebsiella pneumoniae 8045 by 2-fold agar dilution method using brain-heart infusion agar.
A further test concerns Micrococcus luteus. The test can be described thus: Antimicrobial activity against the micrococcus luteus 9341 by 2-fold agar dilution method using brain-heart infusion agar.
Test [3] relates to Pseudomonas aeruginosa. The test can be described thus: Antimicrobial activity against the Pseudomonas aeruginosa K 799/61 by 2-fold agar dilution method using brain-heart infusion agar.
Test [4] deals with Pseudomonas aeruginosa. The test can be described thus: Antimicrobial activity against the Pseudomonas aeruginosa K 799/WT by 2-fold agar dilution method using brain-heart infusion agar.
For another test, the system named is Enterococcus faecium. The experiment in a line: Antimicrobial activity against the faecium ATCC 8043 by 2-fold agar dilution method using brain-heart infusion agar. To be noted: ATCC 8043, Brain.
The test system of test [5] is Staphylococcus aureus. The experiment in a line: Antimicrobial activity against the Staphylococcus aureus 45 by 2-fold agar dilution method using brain-heart infusion agar. Summed up: as §1
Test [6] concerns Staphylococcus aureus. The experiment in a line: Antimicrobial activity against the Staphylococcus aureus ATCC 6538 P by 2-fold agar dilution method using brain-heart infusion agar. The conditions noted are these: ATCC 6538, Brain. In short, it runs like this:
as §1

Test [7] relates to Staphylococcus epidermidis. The test can be described thus: Antimicrobial activity against the Staphylococcus epidermis 3519 by 2-fold agar dilution method using brain-heart infusion agar.
Test [8] relates to Streptococcus pyogenes. The test can be described thus: Antimicrobial activity against the streptococcus pyogenes 2548 by 2-fold agar dilution method using brain-heart infusion agar.
The subject of another test is Streptococcus agalactiae. The test can be described thus: Antimicrobial activity against the streptococcus agalactiae CMX 508 by 2-fold agar dilution method using brain-heart infusion agar.
The next test deals with Streptococcus equinus. The test can be described thus: Antimicrobial activity against the streptococcus bovis A 5169 by 2-fold agar dilution method using brain-heart infusion agar.
Test [9] relates to Streptococcus pyogenes. The test can be described thus: Antimicrobial activity against the streptococcus pyogenes EES 61 by 2-fold agar dilution method using brain-heart infusion agar.

Usually MIC stands for the smallest concentration in the dilution series that meets the test's criterion for growth inhibition. With `C[C@H]1COc2c(N3CCN(C)CC3)c(F)cc3c(=O)c(C(=O)O)cn1c23.C[C@H]1COc2c(N3CCN(C)CC3)c(F)cc3c(=O)c(C(=O)O)cn1c23.O` [LEVOFLOXACIN], the MIC was 0.3 µg/mL in the test with Acinetobacter; 0.04 µg/mL in the test on Escherichia coli [1]; 0.07 µg/mL against Escherichia coli [2]; 0.07 µg/mL with Klebsiella aerogenes; < 0.04 µg/mL against Klebsiella pneumoniae; 1.21 µg/mL in the test with Micrococcus luteus. Also, the MIC in the test on Pseudomonas aeruginosa [3] was 0.07 µg/mL; against Pseudomonas aeruginosa [4], < 0.04 µg/mL; with Enterococcus faecium, 0.46 µg/mL; in the test with Staphylococcus aureus [5] it was 0.3 µg/mL; in the test with Staphylococcus aureus [6], 0.15 µg/mL; in [7], 0.3 µg/mL. The MIC stood at 0.26 µg/mL with Streptococcus pyogenes [8], 1.21 µg/mL against Streptococcus agalactiae, 1.21 µg/mL with Streptococcus equinus and 0.46 µg/mL in the test with Streptococcus pyogenes [9].

Consider `CC1COc2c(N3CCN(C)CC3)c(F)cc3c(=O)c(C(=O)O)cn1c23` (stereo not drawn) [OFLOXACIN], for which the minimum inhibitory concentration (MIC) against Acinetobacter was 0.39 µg/mL (≈ 1.08 µM); against Escherichia coli [1], 0.1 µg/mL (≈ 0.277 µM); against Escherichia coli [2], 0.05 µg/mL (≈ 0.138 µM); in the test on Klebsiella aerogenes, 0.2 µg/mL (≈ 0.553 µM); in the test with Klebsiella pneumoniae it was 0.05 µg/mL (≈ 0.138 µM); in the test with Micrococcus luteus, 3.1 µg/mL (≈ 8.58 µM). The MIC was 0.1 µg/mL (≈ 0.277 µM) against Pseudomonas aeruginosa [3]; 0.39 µg/mL (≈ 1.08 µM) against Pseudomonas aeruginosa [4]; 0.78 µg/mL (≈ 2.16 µM) in the test on Enterococcus faecium; 0.39 µg/mL (≈ 1.08 µM) against Staphylococcus aureus [5]; 0.2 µg/mL (≈ 0.553 µM) against Staphylococcus aureus [6]; 0.39 µg/mL (≈ 1.08 µM) in test [7]. Also, the MIC amounted to 0.39 µg/mL (≈ 1.08 µM) in the test with Streptococcus pyogenes [8], 1.56 µg/mL (≈ 4.32 µM) in the test on Streptococcus agalactiae, 1.56 µg/mL (≈ 4.32 µM) against Streptococcus equinus and 0.78 µg/mL (≈ 2.16 µM) in the test on Streptococcus pyogenes [9].

In the case of `C[C@@H]1COc2c(N3CCN(C)CC3)c(F)cc3c(=O)c(C(=O)O)cn1c23` [DEXTROFLOXACINE], the MIC in the test with Acinetobacter is 9.75 µg/mL (≈ 27 µM); with Escherichia coli [1], 9.75 µg/mL (≈ 27 µM); against Escherichia coli [2] it was 1.21 µg/mL (≈ 3.35 µM); against Klebsiella aerogenes, 9.75 µg/mL (≈ 27 µM); in the test on Klebsiella pneumoniae, 1.21 µg/mL (≈ 3.35 µM); in the test on Micrococcus luteus, > 9.75 µg/mL. The MIC in the test on Pseudomonas aeruginosa [3] was 1.21 µg/mL (≈ 3.35 µM); against Pseudomonas aeruginosa [4] it was 9.75 µg/mL (≈ 27 µM); against Enterococcus faecium, > 9.75 µg/mL; in the test with Staphylococcus aureus [5], 9.75 µg/mL (≈ 27 µM); in the test with Staphylococcus aureus [6], 4.8 µg/mL (≈ 13.3 µM); in [7], 4.8 µg/mL (≈ 13.3 µM). Besides, the MIC in the test with Streptococcus pyogenes [8], with Streptococcus agalactiae, with Streptococcus equinus and in the test with Streptococcus pyogenes [9] was > 9.75 µg/mL each time.
